Measured values from different studies.
Target: Sodium-dependent dopamine transporter (SLC6A3, Homo sapiens, UniProt Q01959)

Compound	read-out	action	method	cell line	concentration	inhibition
CN(CCN1CCC(OC(=O)Nc2ccccc2-c2ccccc2)CC1)C(=O)c1ccc(CN2CCC(C(N)=O)CC2)cc1	ligand displacement		radioligand		1 µM	-4%
Fc1ccc(C(OCCN2CCN(CCCc3ccccc3)CC2)c2ccc(F)cc2)cc1	transporter uptake	inhibitor		HEK293	1 µM	98%
CCN(CC)CCCC[C@H](NC(=O)[C@H](CC(C)C)NC(=O)[C@H](C)NC(=O)[C@H](Cc1ccccc1)NC(=O)c1ccc(C(C)(C)C)cc1)C(=O)N[C@@H](CO)C(=O)OC	ligand displacement		radioligand		10 µM	7%
COCc1c(-c2cc3cc(C)cc(OC)c3s2)c2c(N)ncnn2c1CN1CCNC(=O)C1	ligand displacement		radioligand		10 µM	35%
CCCCCCCCCCCC(=O)OC[C@@H](COP(=O)(O)OCCNC(=O)c1ccc(Cn2c(=O)[nH]c3c(N)nc(OCCOC)nc32)cc1)OC(=O)CCCCCCCCCCC	ligand displacement		radioligand		10 µM	64%
Cc1cc2c(-c3ccco3)cnc(N[C@H]3CCN(C)C[C@@H]3C(=O)NC3CCCCC3)c2[nH]c1=O	cell-free assay				10 µM	8.66%
CC(C)N1CCC[C@H]1CNC(=O)c1cn(C2CCCC2)c(=O)c2c1c1ccccc1n2C	ligand displacement		radioligand		10 µM	42%
COc1ccc(S(=O)(=O)N2CCCCC2)cc1C	ligand displacement		radioligand		10 µM	< 30%
Clc1ccc2c(C3CCN(CCc4c[nH]c5ccccc45)CC3)c[nH]c2c1	ligand displacement		radioligand		10 µM	96%
CN1CCN(c2ccnc(NCCc3ccccc3)n2)CC1	cell-free assay				10 µM	98%
CC(C)Cn1cnc2c(N)nc3ccccc3c21	ligand displacement		radioligand		10 µM	25%
